Only some compounds are listed: those with a hit (about 2% of all), similar ones and a draw of the others.
RAD54 branch: inhibitors of human RAD54 branch migration, primary screen, biochemical, fluorescence, single point; RAD54 Holliday junction branch migration, FAM/BHQ fluorescence; DNA repair and recombination protein RAD54-like (Homo sapiens), Q92698; hit rate 0.14% among 360,000; inhibition, % at 10.4 µM;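 active = mean normalized replicate activity at least 40 and at least half of replicates scoring 40 or more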;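 also: inhibitors cause a drop in the FAM fluorescence signal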
PglD inh: C. jejuni PglD acetyltransferase inhibitors, primary screen, biochemical, DTNB colorimetric, single point | UDP-N-acetylbacillosamine N-acetyltransferase PglD (Campylobacter jejuni) | purified PglD enzyme, DTNB colorimetric CoA detection | inhibition, % at 12.5 µM | hit rate 0.098% among 360,000 | AID 602405, 2012; in the data active = inhibition above about 16%, passing the limit was not always enough
RAD52 inh: RAD52 DNA annealing inhibitors, primary screen, biochemical, FRET, single point, set 2. hit rate 0.46% among 360,000. inhibition, % at 18.7 µM. recombinant RAD52 DNA annealing, FRET fluorescence;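 active = every replicate showing at least 50% inhibition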
Target sequence (P43351 whole entry, looked up): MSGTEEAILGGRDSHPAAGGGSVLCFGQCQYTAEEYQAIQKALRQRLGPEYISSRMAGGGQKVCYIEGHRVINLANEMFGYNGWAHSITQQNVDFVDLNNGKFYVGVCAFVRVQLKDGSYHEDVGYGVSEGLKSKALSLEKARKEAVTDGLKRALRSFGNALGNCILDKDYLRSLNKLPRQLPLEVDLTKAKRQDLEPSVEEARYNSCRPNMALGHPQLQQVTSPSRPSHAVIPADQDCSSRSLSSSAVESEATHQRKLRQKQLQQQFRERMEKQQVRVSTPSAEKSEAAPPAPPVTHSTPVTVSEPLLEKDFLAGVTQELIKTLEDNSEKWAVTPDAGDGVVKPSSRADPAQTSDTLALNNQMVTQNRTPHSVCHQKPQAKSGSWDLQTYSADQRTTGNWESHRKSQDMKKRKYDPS
Ecoli rRNA inh: reduced GFP signal of wild-type E. coli, primary screen, bacterial rRNA inhibitor project, GFP/RFP fluorescence, OD600, single point. hit rate 1.6% among 350,000. AID 720706, 2013. E. coli WT GFP vs humanized-ribosome RFP mutants, 24 h; hits give low values; DMSO median 0, no signal -100. GFP signal change (wild-type ribosome), % (no concentration beside the values);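 active = significant combined selectivity score with lowered wild-type GFP, culture density cut under 30%, mutant RFP and density less affected; inactive = any of these conditions unmet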
XiGFP reactiv: activators of inactive X chromosome reactivation, primary screen, imaging, XiGFP fibroblasts, GFP high-content imaging, set 2 | AID 743238, 2013 | hit rate 0.055% among 360,000 | activation, % at 7.58 µM | XiGFP mouse fibroblasts, % GFP-positive cells imaging, 3 d; cells co-treated with 5-aza-dC sensitizer; scaled so ellipticine positive control = 100%;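 active = mean normalized replicate activation at least 10% and every replicate at or above 10%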
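System: 68-5-11 XiGFP fibroblast line | Buffer or medium: DMEM containing 5-aza-dC | Compound: Single point | Times: Compounds 3 days, fix/stain 15 min at room temperature | Benchmarks: Positive control ellipticine, 6 µM final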
E-selectin induc: E-selectin induction in HUVECs, primary screen, imaging, HUVEC, immunofluorescence imaging, single point | hit rate 0.37% among 260,000 | activation, % at 7.58 µM | P16581 | normalized: neutral wells 0, TNF-alpha wells 100;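 active = mean E-selectin-positive cell signal at least 10% of the positive control, reached in at least 60% of replicates, without over 20% cell loss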
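Test system – human umbilical vein endothelial cells (HUVEC), E-selectin induction · Input – 3,000 HUVEC seeded per well · Buffer or medium – EGM-2, gelatin · Compound dosing – single-point compound dose · Detection – immunofluorescence imaging · Measure – percent E-selectin-positive cells · Controls – TNF-alpha high, DMSO low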
Each line names hits and unclear results; the compound was inactive in the other large screens.

O=C(C[C@@H]1CC[C@H](NC(=O)Nc2ccc(F)cc2)[C@H](CO)O1)NCCN1CCCC1	none
Cn1nc(-c2ccc(Cl)cc2)cc1NC(=O)Nc1ccccc1	Ecoli rRNA inh -44.5
Cc1ccc(S(=O)(=O)Oc2cccc(/C=N/n3cnnc3)c2)cc1	none (no result: RAD54 branch, PglD inh, E-selectin induc)
CCNC(=O)/C(C#N)=C/c1c(N2CCN(c3ccccc3)CC2)nc2c(C)cccn2c1=O	none
C[C@H](NC(=O)C[C@@H]1C=C[C@H](NS(=O)(=O)c2cccc(F)c2)[C@@H](CO)O1)c1ccccc1	none
COC(=O)c1ccc(CSc2nc3sc(C(=O)O)c(C)c3c(=O)[nH]2)cc1	none (no result: RAD54 branch, PglD inh, E-selectin induc)
COC(=O)C1=C(C)Nc2nc(-c3ccccc3)nn2C1c1ccc(C)o1 (stereo unspecified)	Ecoli rRNA inh -22
COc1ccc2c3c(n(C)c2c1)[C@@H](CO)NCC31CCN(Cc2ccc(-c3ccccn3)cc2)CC1	RAD52 inh 83 (no result: RAD54 branch, PglD inh)
Cc1ccnc(NC(=O)c2ccc([N+](=O)[O-])o2)c1	none (no result: RAD52 inh, Ecoli rRNA inh, XiGFP reactiv, E-selectin induc)
COc1ccc2c3c([nH]c2c1)[C@H](CO)N(C(=O)c1ccncc1)CC31CN(C(=O)CC2CC2)C1	none (no result: RAD54 branch, PglD inh, RAD52 inh)
O=C(C[C@H]1C=C[C@@H](NC(=O)c2cccnc2)[C@@H](CO)O1)NCc1ccc(Cl)c(Cl)c1	none
C[C@@H]1CN([C@H](C)CO)C(=O)c2cc(NC(=O)CCCN(C)C)ccc2O[C@@H]1CN(C)Cc1ccc(Oc2ccccc2)cc1	none
COc1ccc2c3c(n(C)c2c1)[C@@H](CO)N(Cc1ccc2c(c1)OCO2)CC31CCN(C(=O)c2ccc3c(c2)OCO3)CC1	none (no result: RAD54 branch, PglD inh, RAD52 inh)
Cn1cc([N+](=O)[O-])c(C(=O)Nc2ccn(C34CC5CC(CC(C5)C3)C4)n2)n1	Ecoli rRNA inh -26 (no result: RAD54 branch, PglD inh)
COc1cc(N=Nc2ccc(Br)cc2)cc(C=O)c1O	none
CCN1CCN(CCNC(=O)c2ccc3c(c2)N(Cc2ccc(F)cc2)C(=O)/C(=C/c2ccccc2)S3)CC1	RAD54 branch 66.4, RAD52 inh 72.9 (no result: E-selectin induc)
CC(C)(O)c1ccc2c(c1)CCC1C(C)(C(=O)O)CCCC21C (stereo unspecified)	none (no result: XiGFP reactiv, E-selectin induc)
CCCN1[C@@H]2c3ccc(-c4ccccc4)c(=O)n3C[C@@H]2[C@@H](CO)[C@@H]1C(=O)NCCCN1CCOCC1	none
CN(C)C(=O)C[C@@H]1C=C[C@@H](NC(=O)c2ccc(F)cc2)[C@@H](CO)O1	none
CCOC(=O)c1c(NC(=O)CSc2nnc(-c3ccccc3)n2CC)sc(C(C)=O)c1C	Ecoli rRNA inh -37 (no result: XiGFP reactiv, E-selectin induc)
Cc1ccc2cc(C)c3nnc(SCC(=O)c4cccs4)n3c2c1C	Ecoli rRNA inh -39 (no result: RAD54 branch, PglD inh)
Cc1ccc(N=c2c([N+](=O)[O-])nn(-c3ccccc3)n2O)c(C)c1	Ecoli rRNA inh -25.5 (no result: XiGFP reactiv, E-selectin induc)
Cc1nc2ccccc2n1Cc1ccccc1	none
COc1ccc(C2=Nn3c(nnc3-c3ccccc3OC)SC2)cc1OCC1CC1	Ecoli rRNA inh -27
CC(C)N1CCc2c(sc(NC(=O)Cc3ccccc3)c2C(N)=O)C1	none
C[C@@H]1CN([C@H](C)CO)C(=O)c2cccc(NS(=O)(=O)c3cn(C)cn3)c2O[C@@H]1CN(C)Cc1ccc(Cl)c(Cl)c1	E-selectin induc 66.8
CC(C)N1CCc2c(sc(NC(=O)c3ccc4ccccc4c3)c2C(N)=O)C1	XiGFP reactiv 99
O=C(C[C@H]1CC[C@H]2[C@@H](COC[C@H](O)CN2S(=O)(=O)c2ccc(F)cc2)O1)NCC1CCCCC1	RAD52 inh 66
Cc1ccc(NS(=O)(=O)c2cccc(C(=O)Nc3cccnc3)c2)c(C)c1	Ecoli rRNA inh -45
NC(=S)N/N=C/c1c(O)ccc2ccccc12	none (no result: RAD54 branch, PglD inh, E-selectin induc)
COc1cccc(C(=O)Nc2ccc3c(c2)OC[C@@H](C)N(CCc2ccccc2)C[C@@H](C)[C@@H](OC)CN(C)C3=O)c1	none
